Screening data (PubChem)
rCAG binder: r(CAG) repeat RNA binding. TO-PRO-1 dye displacement fluorescence. inhibition, % at 3 µM. 370,000 tested, 1.3% active. AID 651821;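 active means inhibition above the plate cutoff, the mean of all test compounds on that plate plus 3 SD, cut at about 35% in these data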;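 further: 0% = DMSO alone and 100% = 100 µM mitoxantrone as full dye displacement; higher means more dye released from RNA so lower well fluorescence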
HTRA1 inhibitor: HTRA1 (human) protease inhibition; Q92743; recombinant HTRA1, FP-rhodamine activity-based probe, fluorescence polarization; inhibition, % at 5.96 µM; 340,000 tested, 0.5% active; AID 504803; in the data active means inhibition above about 36%;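 further: 0% = enzyme with DMSO and 100% = wells lacking enzyme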
Target sequence (Q92743 whole entry, looked up): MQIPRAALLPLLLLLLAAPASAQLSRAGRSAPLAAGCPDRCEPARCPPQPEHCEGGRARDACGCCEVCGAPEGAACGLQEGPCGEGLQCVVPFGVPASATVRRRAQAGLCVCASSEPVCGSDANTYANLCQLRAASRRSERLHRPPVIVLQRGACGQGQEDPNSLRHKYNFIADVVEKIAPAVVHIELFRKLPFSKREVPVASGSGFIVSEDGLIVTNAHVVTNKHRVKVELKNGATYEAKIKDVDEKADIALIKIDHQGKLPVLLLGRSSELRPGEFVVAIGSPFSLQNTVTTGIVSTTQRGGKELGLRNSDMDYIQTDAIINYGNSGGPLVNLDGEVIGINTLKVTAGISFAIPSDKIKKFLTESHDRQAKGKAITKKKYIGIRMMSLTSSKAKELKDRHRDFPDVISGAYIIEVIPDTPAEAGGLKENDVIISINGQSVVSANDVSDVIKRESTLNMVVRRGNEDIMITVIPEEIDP
PRMT1 inh: blocks human protein arginine methyltransferase 1; Q99873; recombinant PRMT1, activity-based probe fluorescence polarization; inhibition, % at 2.79 µM; 370,000 tested, 1.3% active;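 active means inhibition above about 21% made by adding two undisclosed values, limit read from the data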
SIAE inh: human SIAE inhibition, primary screen; Q9HAT2; SIAE FP-Rh probe binding, fluorescence polarization; inhibition, % at 9.66 µM; 370,000 tested, 0.69% active; AID 1053197;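 active means inhibition above a cutoff: mean of compounds within the control limits plus 3 SD of those, cut at about 17% in these data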;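 further: 0% = plate median of compound wells and 100% = probe without SIAE protein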
mABHD4 FP: ABHD4 (mouse) inhibition, primary FP screen; 370,000 tested, 0.54% active; Q8VD66; inhibition, % at 8.92 µM; AID 720543; purified mABHD4, FP-Rh probe fluorescence polarization;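 active means inhibition exceeding the mean over every tested compound plus 3 SD, cut at about 30% in these data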;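 further: 0% = plate median of compound wells and 100% = S159A mutant with DMSO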
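Material: mouse ABHD4 enzyme, wild type; Benchmarks: S159A mutant high control, sample median low control; Buffer or medium: HEPES pH 7.0, NaCl, Pluronic buffer; Signal: fluorescence polarization; Read-out: percent inhibition of probe binding, normalized to plate controls; Timing: pre-incubation 45 min, probe exposure 60 min, at 25 °C; Dosing: 8.92 µM, single dose.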
mABHD4 conf: confirmation of mouse ABHD4 inhibitors; shares compounds with mABHD4 FP; purified mABHD4, FP-Rh probe fluorescence polarization; inhibition, % at 8.92 µM; 1,800 tested, 55% active; AID 720658;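 active means mean inhibition across replicates above the hit cutoff set in the primary screen, cut at about 30% in these data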;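 further: 0% = wild-type ABHD4 with DMSO and 100% = catalytically dead S159A mutant with DMSO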
* = called active by the depositor. An excerpt weighted towards active compounds, which were near 3.3% of everything screened.

How did CC(C)C(NC(=O)c1ccc(F)cc1)C(=O)N1CCN(C(=O)c2ccco2)CC1 (stereo not drawn) do in these assays?
rCAG binder: -2.8; HTRA1 inhibitor: -4.3; PRMT1 inh: -1.9; SIAE inh: 3.6; mABHD4 FP: -0.4

How did COc1ccc(OC)c(CN2C(=O)CN(S(C)(=O)=O)CC2(C)C(=O)NCc2ccccc2)c1 (stereo not drawn) do in these assays?
rCAG binder: 3.5; PRMT1 inh: 1.0; SIAE inh: -0.7; mABHD4 FP: -1.2

Results for Cc1ccc(-c2cc(NC(=O)Cc3c(C)[nH]c4ccccc34)ccc2Nc2cccnc2)cc1 ?
rCAG binder: 12.4; PRMT1 inh: 5.4; SIAE inh: 8.1; mABHD4 FP: 32.3*; mABHD4 conf: 37.1*

What do the screens show for `CCCCNc1c(-c2ccc(SC(C)CC)c(OC)c2)nc2ccc(C)cn12` (stereo not drawn)?
rCAG binder: -5.0; HTRA1 inhibitor: -19.2; PRMT1 inh: 2.2; SIAE inh: 8.6; mABHD4 FP: 35.9*; mABHD4 conf: 46.9*

Results for Cc1cccc(Nc2nnc(SC/C(O)=C(\C#N)c3nc4ccccc4[nH]3)s2)c1C ?
rCAG binder: 25.9; HTRA1 inhibitor: 16.1; PRMT1 inh: 6.7; SIAE inh: -0.9; mABHD4 FP: -2.0

Results for COc1ccc(/C=N/OCC(=O)Nc2ccc3c(c2)OCO3)c(OC)c1 ?
rCAG binder: 1.0; HTRA1 inhibitor: -10.7; PRMT1 inh: 1.6; SIAE inh: -9.0; mABHD4 FP: -2.8

How did Cn1c(/N=C/c2c(O)ccc3ccccc23)nc2ccccc21 do in these assays?
rCAG binder: 12.3; HTRA1 inhibitor: 28.9; PRMT1 inh: 9.9; SIAE inh: 7.1; mABHD4 FP: 30.7*; mABHD4 conf: 4.3

How did Cc1ccccc1N(Cc1cc(=O)[nH]c2ccccc12)C(=O)CCl do in these assays?
rCAG binder: 5.5; HTRA1 inhibitor: 3.8; PRMT1 inh: 4.0; SIAE inh: -1.6; mABHD4 FP: 8.5

How did NC(=O)C1CCN(C(=O)/C=C/c2ccco2)CC1 do in these assays?
rCAG binder: -2.5; HTRA1 inhibitor: 2.5; PRMT1 inh: 1.4; SIAE inh: -1.3; mABHD4 FP: -8.6

What do the screens show for `COc1ccc(Sc2ccccc2CN(C)C)cc1OC`?
rCAG binder: -5.8; HTRA1 inhibitor: 4.4; PRMT1 inh: 2.1; SIAE inh: 2.6; mABHD4 FP: -1.8

Results for O=C(Nc1ccc(O)cc1)c1ccc2c(c1)C(=O)N(Cc1ccccc1)C2=O ?
rCAG binder: 8.9; HTRA1 inhibitor: 4.2; PRMT1 inh: -1.3; SIAE inh: 9.7; mABHD4 FP: 2.0

What do the screens show for `CCn1c(SCC(=O)N/N=C/c2cccc(Oc3ccccc3)c2)nnc1-c1ccccc1`?
rCAG binder: 3.0; PRMT1 inh: 3.2; SIAE inh: 1.7; mABHD4 FP: -9.1

How did CC(=NNc1nc2ccccc2s1)c1ncccn1 do in these assays?
rCAG binder: 1.0; HTRA1 inhibitor: 15.6; PRMT1 inh: 4.0; SIAE inh: -6.7; mABHD4 FP: 34.9*; mABHD4 conf: 26.6

What do the screens show for `Cc1cccc(N2C(=O)CCC2=O)c1`?
rCAG binder: 1.1; HTRA1 inhibitor: -2.7; PRMT1 inh: -0.7; SIAE inh: 0.8; mABHD4 FP: 3.3

What do the screens show for `O=S1(=O)c2c(cccc2N2CC[C@H](O)C2)OCCCN1C1CC1`?
rCAG binder: 5.3; PRMT1 inh: 4.0; SIAE inh: 5.2; mABHD4 FP: 3.2

How did CC(C)NC(=O)CCn1nnc(-c2cccs2)n1 do in these assays?
rCAG binder: 0.7; PRMT1 inh: -2.4; SIAE inh: 0.6; mABHD4 FP: 1.3

Results for CCN(c1ccccc1)S(=O)(=O)c1cc(C(=O)OC2CCOC2=O)ccc1C (stereo not drawn) ?
rCAG binder: 5.6; HTRA1 inhibitor: 3.4; PRMT1 inh: 1.8; SIAE inh: 4.8; mABHD4 FP: 30.7*; mABHD4 conf: 23.3

How did Cc1ccc2c(c1)N1C(=O)c3ccccc3C1C1=C(CC(C)(C)CC1=O)N2 (stereo not drawn) do in these assays?
rCAG binder: -2.8; HTRA1 inhibitor: -3.4; PRMT1 inh: 2.9; SIAE inh: 0.1; mABHD4 FP: 30.4*; mABHD4 conf: 45.8*

How did CC1CCN(c2ccc(C(=O)O)cc2NS(=O)(=O)c2ccc(Cl)s2)CC1 do in these assays?
rCAG binder: 28.9; PRMT1 inh: 4.3; SIAE inh: 5.9; mABHD4 FP: 37.7*; mABHD4 conf: 43.8*

Results for O=C(O)c1ccc2c(c1)C(=O)N(c1ccc(Nc3ccccc3)cc1)C2=O ?
rCAG binder: 20.2; HTRA1 inhibitor: 12.6; PRMT1 inh: 2.9; SIAE inh: 8.0; mABHD4 FP: 30.6*; mABHD4 conf: 18.1

Results for CCOC(=O)c1c(CSc2ccsc2)n(C)c2cc(Br)c(O)c(CN(C)C)c12 ?
rCAG binder: 6.4; HTRA1 inhibitor: -4.8; PRMT1 inh: -0.2; SIAE inh: 7.7; mABHD4 FP: 29.6*; mABHD4 conf: 1.7

Results for COc1ccc(C(N)c2csc(Nc3ccc(C(F)(F)F)cn3)n2)cc1 (stereo not drawn) ?
rCAG binder: 8.6; PRMT1 inh: -2.0; SIAE inh: 4.2; mABHD4 FP: 34.1*; mABHD4 conf: 25.3

Results for COC(=O)c1c(NC(=O)CCC(=O)O)sc(Cc2ccccc2)c1C ?
rCAG binder: 32.5; HTRA1 inhibitor: 5.1; PRMT1 inh: 3.3; SIAE inh: 0.0; mABHD4 FP: -3.2

What do the screens show for `Cc1cc(NCc2ccccn2)n2ncc(-c3ccc(Cl)cc3)c2n1`?
rCAG binder: 3.8; PRMT1 inh: -1.8; SIAE inh: 7.2; mABHD4 FP: 48.1*; mABHD4 conf: 63.9*

Results for Oc1ccccc1N=Cc1sc2ccccc2c1Cl ?
rCAG binder: -0.9; HTRA1 inhibitor: 6.1; PRMT1 inh: 5.6; SIAE inh: 11.7; mABHD4 FP: 32.4*; mABHD4 conf: -5.9

Results for CSc1ccc(C=NNc2ccc(S(=O)(=O)Nc3ccccc3C(=O)O)cc2[N+](=O)[O-])cc1 ?
rCAG binder: 17.1; HTRA1 inhibitor: 16.0; PRMT1 inh: 2.4; SIAE inh: 12.0; mABHD4 FP: 32.2*; mABHD4 conf: 77.5*

Results for COc1cccc(C(=O)N[C@@H](CC(C)C)C(=O)N2CCC[C@H]2C(=O)NCc2ccccc2)c1 ?
rCAG binder: -1.9; PRMT1 inh: -4.5; SIAE inh: 0.1; mABHD4 FP: 4.1

What do the screens show for `COC(=O)[C@H](C)NC(=O)C(Cc1ccc2c(c1)OCO2)NC(C)=O` (stereo partly drawn)?
rCAG binder: 2.3; PRMT1 inh: -2.4; SIAE inh: -111.3; mABHD4 FP: -3.1

How did CCNC(=S)NNC(=O)c1cnccn1 do in these assays?
rCAG binder: 1.2; PRMT1 inh: -4.5; SIAE inh: 5.4; mABHD4 FP: 45.6*; mABHD4 conf: 53.6*

Results for CCCCc1cc(=O)oc2cc(C)cc(OCC(=O)NCc3ccccn3)c12 ?
rCAG binder: -6.1; HTRA1 inhibitor: -4.5; PRMT1 inh: 1.0; SIAE inh: -1.4; mABHD4 FP: -6.3
